Data on seven compounds can be found in ChEMBL document CHEMBL3085701, “Optimization of novel indole-2-carboxamide inhibitors of neurotropic alphavirus replication” (J Med Chem, 2013).

Series [1] in a line: Cytotoxicity against human BE(2)-C cells after 18 to 20 hrs by MTT assay. It counts as cell-based. Background: Tetrazolium assays rely on reduction of a dye to a coloured formazan, in cell work by metabolically active cells.
The test system of series [2] is Western equine encephalitis virus. The experiment in a line: Antiviral activity against Western equine encephalomyelitis virus infected in human BE(2)-C cells assessed as inhibition of viral RNA replication after 18 to 20 hrs by luciferase reporter gene assay. It counts as functional, cell-based. For orientation: In a reporter assay the amount or activity of a reporter protein is the signal.

A short description of series [3]: Therapeutic index, ratio of CC50 for human BE(2)-C cells to IC50 for Western equine encephalitis virus. As to conditions: read-out: Ratio CC50/IC50.
For series [4], the target named is MDR1 (ABCB1, P-glycoprotein) (Homo sapiens, UniProt P08183). The experiment in a line: Inhibition of human MDR1 expressed in MDCK2 cells assessed as increase of rhodamine 123 uptake at 30 uM up to 240 mins relative to control. Format: ADME, cell-based, MDCK-II. As to conditions: MDCK2 cells expressing human MDR1, probe rhodamine 123. A digest of the protocol:
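Confluent MDR1-MDCKII cells (human Pgp-transfected) given fresh DMEM with 10 μM rhodamine 123, plus vehicle, tariquidar (5 μM) or compound (30 μM). Uptake at 37°C from 1 to 240 min, stopped by ice-cold PBS washes. Fluorescence read at ex 525/em 560-640 nm. Result expressed as % of same-day tariquidar effect, (Cav−Cveh)*100/(Ctar−Cveh). Triplicates on ≥3 occasions.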

A short description of series [5]: Half life in Balb-C mouse liver microsomes. It counts as ADME, Microsome. A digest of the protocol:
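Compound incubated with Balb-C mouse liver microsomes, and half-life determined for oxidative metabolism. Values are means of ≥2 independent incubations.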
(In general: Microsomes from liver hold many membrane-bound enzymes, among them those of drug oxidation.)

The test system of series [6] is Fort Morgan virus. The experiment in a line: Antiviral activity against Fort Morgan virus infected in human BE(2)-C cells assessed as reduction of viral titer at 25 uM after 24 hrs by plaque reduction assay (reference value: 47.1 +/- 10.5 x 10^6 pfu/ml). It counts as functional.
Series [7] is described as follows: Kinetic solubility of the compound. It counts as physicochemical.
A short description of series [8]: Cytotoxicity against human BE(2)-C cells assessed as cell viability at 25 uM after 24 hrs by MTT assay relative to control. It counts as cell-based. As to conditions: read-out: Activity.
The nature of series [9]: Plasma concentration in C57BL/6 mouse at 20 mg/kg, ip after 30 mins. Format: ADME, organism-based. More on the design: dose 20 mg/kg, route intraperitoneal. A digest of the protocol: (§1)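 C57BL/6 female mice given a single IP injection of compound in 2% sterile DMSO/PBS, at the stated dose. Duplicate mice per time point. Blood taken by cardiac puncture into EDTA and plasma separated. Cerebrum harvested after PBS perfusion and flash-frozen. Drug quantified by LC/MS/MS as ng/mL plasma or ng/g brain.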

Series [10] deals with Brain. As to the kind of experiment: Drug level in C57BL/6 mouse brain at 20 mg/kg, ip after 12 hrs. It counts as ADME, organism-based. Set-up: dose 20 mg/kg, route intraperitoneal. The settings on record: in vivo, BLD = below limit of detection. A digest of the protocol: (§2)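 Female C57BL/6 mice were given a single IP dose in 2% sterile DMSO/PBS. At each time point, duplicate mice had blood taken by cardiac puncture. They were then perfused with PBS, and the cerebrum was harvested and flash frozen on dry ice. Brain drug levels were quantified by LC/MS/MS and reported as ng/g; BLQ means below the limit of quantitation.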

Series [11] relates to Western equine encephalitis virus. The experiment in a line: Antiviral activity against Western equine encephalomyelitis virus infected in human BE(2)-C cells assessed as reduction of viral titer at 25 uM after 24 hrs by plaque reduction assay (reference value: 25.7 +/- 5.2 x 10^6 pfu/ml). Format: functional.
Series [12] has as its system Plasma. As to the kind of experiment: Plasma concentration in C57BL/6 mouse at 20 mg/kg, ip after 12 hrs. Format: ADME, organism-based. Set-up: dose 20 mg/kg, route intraperitoneal. The settings on record: in vivo, BLD = below limit of detection. A digest of the protocol:
as §1

Series [13] can be described thus: Plasma concentration in C57BL/6 mouse at 20 mg/kg, ip after 2 hrs. It counts as ADME, organism-based. Set-up: dose 20 mg/kg, route intraperitoneal. A digest of the protocol:
as §1

Series [14] has as its system Brain. The experiment in a line: Drug level in C57BL/6 mouse brain at 20 mg/kg, ip after 2 hrs. It counts as ADME, organism-based. Set-up: dose 20 mg/kg, route intraperitoneal. As to conditions: in vivo, BLD = below limit of detection. A digest of the protocol:
as §2

Series [15] can be described thus: Drug level in C57BL/6 mouse brain at 20 mg/kg, ip after 30 mins. Format: ADME, organism-based. More on the design: dose 20 mg/kg, route intraperitoneal. The settings on record: read-out: Drug uptake. A digest of the protocol: as §1
Series [16] can be described thus: Plasma concentration in C57BL/6 mouse at 30 mg/kg, ip after 30 mins. More on the design: dose 30 mg/kg, route intraperitoneal. Format: ADME, organism-based. A digest of the protocol:
as §1

A short description of series [17]: Plasma concentration in C57BL/6 mouse at 30 mg/kg, ip after 2 hrs. Format: ADME, organism-based. More on the design: dose 30 mg/kg, route intraperitoneal. A digest of the protocol: as §1
Series [18] deals with Plasma. As to the kind of experiment: (§3) Plasma concentration in C57BL/6 mouse at 30 mg/kg, ip after 12 hrs. It counts as ADME, organism-based. Set-up: dose 30 mg/kg, route intraperitoneal. As to conditions: mouse, in vivo, 12 h, BLD = below limit of detection. A digest of the protocol:
as §1

The test system of series [19] is Brain. As to the kind of experiment: Drug level in C57BL/6 mouse brain at 30 mg/kg, ip after 12 hrs. More on the design: dose 30 mg/kg, route intraperitoneal. It counts as ADME, organism-based. As to conditions: in vivo, BLD = below limit of detection. A digest of the protocol: as §2
For series [20], the system named is Brain. As to the kind of experiment: Drug level in C57BL/6 mouse brain at 30 mg/kg, ip after 2 hrs. As to conditions: in vivo, BLD = below limit of detection. More on the design: dose 30 mg/kg, route intraperitoneal. It counts as ADME, organism-based. A digest of the protocol: as §2
Series [21] deals with Brain. As to the kind of experiment: Drug level in C57BL/6 mouse brain at 30 mg/kg, ip after 30 mins. As to conditions: in vivo, 0.5 h, BLD = below limit of detection. Format: ADME, organism-based. More on the design: dose 30 mg/kg, route intraperitoneal. A digest of the protocol:
as §2

The nature of series [22]: as §3. More on the design: dose 30 mg/kg, route intraperitoneal. As to conditions: C57BL/6, mouse, plasma. Format: ADME, organism-based. A digest of the protocol: as §1

Some results are limits rather than exact numbers.

A word on the CC50: it is the concentration giving 50% cytotoxicity. The IC50 is the point on the concentration scale where inhibition reaches its midpoint. Usually inhibition stands for the relative decrease from the control value, in per cent.

Chain of MDR1 (ABCB1, P-glycoprotein) (P08183 whole entry): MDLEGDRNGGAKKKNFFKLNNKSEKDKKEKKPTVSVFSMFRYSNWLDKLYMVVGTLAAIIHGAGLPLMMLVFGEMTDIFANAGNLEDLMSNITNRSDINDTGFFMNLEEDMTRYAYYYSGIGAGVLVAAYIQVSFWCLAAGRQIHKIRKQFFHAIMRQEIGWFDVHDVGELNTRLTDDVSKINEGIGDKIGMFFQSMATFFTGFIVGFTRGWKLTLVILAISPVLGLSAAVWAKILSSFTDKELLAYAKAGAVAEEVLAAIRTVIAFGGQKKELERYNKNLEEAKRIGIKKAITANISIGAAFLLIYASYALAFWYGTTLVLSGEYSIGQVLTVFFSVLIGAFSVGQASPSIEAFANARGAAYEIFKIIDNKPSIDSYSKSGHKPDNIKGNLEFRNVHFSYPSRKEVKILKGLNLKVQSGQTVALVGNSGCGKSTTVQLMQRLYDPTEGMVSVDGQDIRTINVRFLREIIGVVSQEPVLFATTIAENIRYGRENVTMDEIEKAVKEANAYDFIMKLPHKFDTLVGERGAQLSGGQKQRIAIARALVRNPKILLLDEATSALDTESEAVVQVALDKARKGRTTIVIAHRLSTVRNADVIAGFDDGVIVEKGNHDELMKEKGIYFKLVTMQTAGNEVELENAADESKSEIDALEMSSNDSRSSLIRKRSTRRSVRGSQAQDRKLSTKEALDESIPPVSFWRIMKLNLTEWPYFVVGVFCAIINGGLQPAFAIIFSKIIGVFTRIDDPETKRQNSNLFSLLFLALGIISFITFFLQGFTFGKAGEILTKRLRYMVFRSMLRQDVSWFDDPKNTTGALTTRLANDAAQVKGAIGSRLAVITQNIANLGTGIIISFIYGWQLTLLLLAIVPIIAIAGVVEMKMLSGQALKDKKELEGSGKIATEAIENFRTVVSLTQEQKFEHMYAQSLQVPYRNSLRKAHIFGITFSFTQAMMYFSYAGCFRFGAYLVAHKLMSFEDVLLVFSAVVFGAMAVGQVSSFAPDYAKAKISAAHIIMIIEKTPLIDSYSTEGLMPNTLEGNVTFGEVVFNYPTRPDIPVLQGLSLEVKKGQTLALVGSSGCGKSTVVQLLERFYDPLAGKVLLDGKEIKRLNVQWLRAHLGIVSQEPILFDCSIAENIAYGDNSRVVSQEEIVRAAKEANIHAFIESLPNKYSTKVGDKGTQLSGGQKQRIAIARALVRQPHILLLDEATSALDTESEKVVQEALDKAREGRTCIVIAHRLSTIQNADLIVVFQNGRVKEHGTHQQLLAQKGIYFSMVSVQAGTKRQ

As for `O=C(NCCc1ccncc1)C1CCN(C(=O)c2cc3ccccc3n2Cc2c(F)cccc2F)CC1`, in [1] (be(2)-c), the half-maximal cytotoxic concentration (CC50) came to 34.5 µM. The half-maximal inhibitory concentration (IC50) in [2] turned out to be 1.3 µM. Besides, the selectivity ratio in series [3] was determined as 50. In addition, the inhibition at 4 h, 30 µM in [4] was found to be 28.5%.
Regarding `O=C(NCCc1ccncc1)C1CCN(C(=O)c2cc3ccncc3n2Cc2ccc(Cl)cc2)CC1`, the t1/2 in series [5] amounted to 9.1 min. Further, the Activity in series [6] was determined as 69.4 ×10⁶ PFU/ml. In [1] (be(2)-c), it took 77.1 µM to reach half-maximal cytotoxicity (CC50). Moreover, in [7], the Kinetic_solubility was found to be 125 µM. In series [2], the concentration for half-maximal inhibition (IC50) was found to be 4.4 µM. The inhibition at 4 h, 30 µM in series [4] is 1.2%. Further, in series [8], the viability at 24 h, 25 µM was 66.1%.
For the compound `O=C(NCCc1ccncc1)C1CCN(C(=O)c2cccn2Cc2ccc(Cl)cc2)CC1`, the t1/2 in series [5] came to 2.9 min. For the same compound, the Activity in series [6] was 23.8 ×10⁶ PFU/ml; in [11], 4.9 ×10⁶ PFU/ml. In [1] (BE(2)-C cells), this compound gave a CC50 of more than 100 µM. The same compound returned a Kinetic_solubility in [7] of 125 µM. Further, the concentration at 0.5 h came out at 124 ng/mL in series [9] and 19 ng/g in series [15]. The Drug uptake entry in series [10] and in series [14] was “BLD” in each case. Moreover, the IC50 in [2] was 0.7 µM. In addition, in series [12], the Cp entry was “BLD”. The same compound showed a concentration at 2 h in [13] of 5 ng/mL. In [4], the inhibition at 4 h, 30 µM is -1.2%. Further, the viability at 24 h, 25 µM in series [8] amounted to 59.1%.
In [5], `C[C@@H](NC(=O)C1CCN(C(=O)c2cc3ccccc3n2Cc2ccc(Cl)cc2)CC1)c1ccccc1` had a t1/2 of 2.1 min. Besides, the Activity worked out at 39.3 ×10⁶ PFU/ml in series [6] and 8.8 ×10⁶ PFU/ml in series [11]. The cytotoxic concentration (CC50) in series [1] (BE(2)-C cells) is more than 100 µM. For the same compound, in series [16], the concentration at 0.5 h is 10 ng/mL. The compound further returned a Kinetic_solubility in [7] of 8 µM. Also, the concentration at 2 h in series [17] worked out at 30 ng/mL. Further, the concentration for half-maximal inhibition (IC50) in [2] was determined as 6.5 µM. Further, in [18], the Cp entry is given as “BLD”. The Drug uptake result in [19], in series [20] and in series [21] was “BLD” in each case. Moreover, the inhibition at 4 h, 30 µM in series [4] amounted to 24.4%. Also, in [8], the viability at 24 h, 25 µM worked out at 36.7%.
Regarding `O=C(NCCc1ccncc1)C1CCN(C(=O)c2cc3ccccc3n2Cc2ccc(Cl)cc2)CC1`, the t1/2 in series [5] is recorded as 11.5 min. The Activity in [6] is 4.9 ×10⁶ PFU/ml; in series [11], 0.5 ×10⁶ PFU/ml. Further, in series [1] (be(2)-c), it took 49.9 µM to reach half-maximal cytotoxicity (CC50). The compound also yielded a concentration at 0.5 h in series [16] of 59 ng/mL. This compound also showed a Kinetic_solubility in series [7] of 31 µM. In series [17], the concentration at 2 h worked out at 79 ng/mL. In addition, the 50% inhibitory concentration (IC50) in series [2] was found to be 0.5 µM. Also, the concentration at 12 h in series [22] amounted to 23 ng/mL. The Drug uptake result in [19], in series [20] and in series [21] was “BLD” each time. Besides, the inhibition at 4 h, 30 µM in series [4] was determined as 30.9%. Moreover, in series [8], the viability at 24 h, 25 µM is 60.7%.
As to `CC(NC(=O)C1CCN(C(=O)c2cc3ccccc3n2Cc2ccc(Cl)cc2)CC1)c1ccncc1` (racemic), the Activity in series [6] was determined as 3.7 ×10⁶ PFU/ml; in series [11] it was 0.7 ×10⁶ PFU/ml. In series [1] (be(2)-c), this compound registered a cytotoxic concentration (CC50) of 90.1 µM. In series [7], this compound returned a Kinetic_solubility of 31 µM. Besides, in [2], the IC50 came to 2.4 µM. Besides, in series [4], the inhibition at 4 h, 30 µM worked out at 43.1%. Further, the viability at 24 h, 25 µM in series [8] turned out to be 63.2%.
With `NC(=O)c1ncn([C@@H]2O[C@H](CO)[C@@H](O)[C@H]2O)n1` [RIBAVIRIN], the Activity amounted to 53.5 ×10⁶ PFU/ml in series [6] and 9.3 ×10⁶ PFU/ml in series [11]. Also, the IC50 in [2] is 16 µM. Further, the viability at 24 h, 25 µM in series [8] was 32.6%.
